From ChEMBL document CHEMBL1122607, “Heterocyclic analogues of chlorcyclizine with potent hypolipidemic activity” (J Med Chem, 1984)

What was measured:
Rattus norvegicus [1] = assay: Hypolipidemic activity was measured as reduction in rat serum cholesterol after oral administration in male Wistar rats at 100 mg / (kg day); type: functional
How it was run: (§1)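 Cholesterol-fed rats given the test compound orally by gavage on the last 3 days, with controls receiving vehicle (0.5% tragacanth mucilage). After overnight starvation, rats were killed under CO2 3 h after the last dose and bled by cardiac puncture. Serum cholesterol and triglyceride were measured by autoanalyzer and expressed as percentage reduction from control levels, with Student's t test.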

Rattus norvegicus [2] = assay: Hypolipidemic activity was measured as reduction in rat serum triglyceride after oral administration in male Wistar rats at 100 mg / (kg day); type: functional; how it was run: as §1
Rattus norvegicus [3] = assay: Hypolipidemic activity was measured as reduction in rat serum cholesterol after oral administration in male Wistar rats at 100 mg/(kg day); type: functional; how it was run: as §1
Rattus norvegicus [4] = assay: Hypolipidemic activity was measured as reduction in rat serum cholesterol after oral administration in male Wistar rats at 30 mg / (kg day); type: functional; how it was run: as §1
Rattus norvegicus [5] = assay: Hypolipidemic activity was measured as reduction in rat serum triglyceride after oral administration in male Wistar rats at 30 mg / (kg day); type: functional; how it was run: as §1
Rattus norvegicus [6] = assay: Hypolipidemic activity was measured as reduction in rat serum triglyceride after oral administration in male Wistar rats at 10 mg / (kg day); type: functional; how it was run: as §1
Rattus norvegicus [7] = assay: Hypolipidemic activity was measured as reduction in rat serum cholesterol after oral administration in male Wistar rats at 10 mg / (kg day); type: functional; how it was run: as §1
[8] = The therapeutic safety margin (TSM) is the ratio of the minimum lethal dose (mg/kg)to the MED; type: ADME, organism-based; conditions: in vivo
How it was run: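 Young male Wistar rats, eight per group, on cholesterol/cholic acid-supplemented or normal diet; graded oral gavage doses daily for 14 days; vehicle controls (0.5% tragacanth mucilage). Mortalities recorded to give the minimum lethal daily dose. After overnight fasting, serum cholesterol assayed by autoanalyzer. MED is the dose giving a significant (t test) 30% cholesterol fall, from the log dose/response curve. TSM = minimum lethal dose/MED.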

Rattus norvegicus [9] = assay: Minimum effective dose (MED) is the dose (mg/kg)that cause significant reduction in serum cholesterol of 30% compared to concurrent controls.; type: functional; parameters: unit: mg/kg
How it was run: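 MED was calculated from the log dose/response curve as the dose giving a statistically significant 30% fall in serum cholesterol versus concurrent controls. Measured in the 3-day oral cholesterol-fed rat screen, or in a 2-week test: groups of eight young male Wistar rats on cholesterol/cholic acid-supplemented or normal diet, dosed orally by gavage daily for 14 days, vehicle 0.5% tragacanth mucilage.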

Compound | Reduction (Rattus norvegicus [1]) | Reduction (Rattus norvegicus [2]) | Reduction (Rattus norvegicus [3]) | Reduction (Rattus norvegicus [4]) | Reduction (Rattus norvegicus [5]) | Reduction (Rattus norvegicus [6]) | Reduction (Rattus norvegicus [7]) | therapeutic safety margin (minimum lethal dose / MED) [8] | MED (Rattus norvegicus [9])
Cc1cc(C(OCCN2CCCC2)c2ccc(C(C)C)cc2)sn1 (configuration not stated) | 30% | 2% | – | – | – | – | – | – | –
Cc1ccccc1C(c1nccn1C)N1CCN(C)CC1 (configuration not stated) | 5% | 29% | – | – | – | – | – | – | –
Cc1ccc(C(c2sncc2C)N2CCN(C)CC2)cc1C (configuration not stated) | – | 73% | 74% | 15% | 9% | 21% | 20% | – | –
Cc1cnsc1C(c1ccccc1Cl)N1CCN(C)CC1 (configuration not stated) | – | 90% | 80% | 44% | 10% | 1% | 16% | < 20 | 20
Cc1cc(C(SCCN(C)C)c2ccc(C(C)C)cc2)sn1 (configuration not stated) | – | 55% | 36% | – | – | – | – | – | –
CCCCOc1ccccc1C(c1cc(C)ns1)N1CCN(C)CC1 (configuration not stated) | – | 67% | 74% | 32% | 57% | – | – | – | –
Cc1cc(C(c2ccc(C(C)(C)C)cc2)N2CCN(C)CC2)sn1 (configuration not stated) | 25% | 20% | – | – | – | – | – | – | –
Cc1cc(C(c2ccc(C(C)C)cc2)C2CCN(C)CC2)sn1 (configuration not stated) | – | 42% | 45% | 12% | 32% | – | – | – | –
Cc1cc(C(c2cccc(Cl)c2)N2CCN(C)CC2)sn1 (configuration not stated) | – | 41% | 33% | – | – | – | – | – | –
CCc1ccccc1C(c1cc(C)ns1)N1CCN(C)CC1 (configuration not stated) | – | 88% | 81% | 71% | – | – | – | – | –
Cc1cc(C(OCCN(C)C)c2ccc(C(C)C)cc2)sn1 (configuration not stated) | – | 41% | 45% | 3% | 36% | – | – | – | –
Cc1cc(C(c2ccc(C3CCCCC3)cc2)N2CCN(C)CC2)sn1 (configuration not stated) | – | 73% | 64% | 7% | – | – | – | – | –
Cc1noc(C)c1C(c1ccccc1Cl)N1CCN(C)CC1 (configuration not stated) | – | 41% | 52% | 7% | 6% | – | – | – | –
Cc1ccccc1C(c1sncc1C)N1CCN(C)CC1 (configuration not stated) | – | 64% | 72% | – | – | – | – | – | –
Cc1cc(C(c2ccc(C(C)C)cc2)N2CCOCC2)sn1 (configuration not stated) | 7% | 10% | – | – | – | – | – | – | –
CCOc1ccccc1C(c1cc(C)ns1)N1CCN(C)CC1 (configuration not stated) | 25% | 35% | – | – | – | – | – | – | –
Cc1nc(C)c(C(c2ccccc2Cl)N2CCN(C)CC2)s1 (configuration not stated) | – | 79% | 78% | – | – | – | – | – | –
Cc1cc(C(c2ccccc2C(C)C)N2CCN(C)CC2)sn1 (configuration not stated) | – | – | – | 36% | 9% | – | – | – | –
Cc1ccc(C(c2cc(C)ns2)N2CCN(C)CC2)cc1 (configuration not stated) | 9% | – | – | – | – | – | – | – | –
Cc1cc(C(c2ccc(C)c(C)c2)N2CCN(C)CC2)sn1 (configuration not stated) | 11% | 1% | – | – | – | – | – | – | –
Cc1noc(C)c1C(OC1CCNCC1)c1ccc(C(C)C)cc1 (configuration not stated) | – | 23% | 45% | 4% | 8% | – | – | – | –
Cc1cc(C(c2ccc(Oc3ccccc3)cc2)N2CCN(C)CC2)sn1 (configuration not stated) | – | 59% | 42% | 17% | 25% | – | – | – | –
Cc1cc(C(c2ccc(C(C)C)cc2)N2CC(C)NC(C)C2)sn1 (configuration not stated) | 16% | 32% | – | – | – | – | – | – | –

Compound | Reduction (Rattus norvegicus [1]) | Reduction (Rattus norvegicus [2]) | Reduction (Rattus norvegicus [3]) | Reduction (Rattus norvegicus [4]) | Reduction (Rattus norvegicus [5]) | Reduction (Rattus norvegicus [6]) | Reduction (Rattus norvegicus [7]) | therapeutic safety margin (minimum lethal dose / MED) [8] | MED (Rattus norvegicus [9])
Cc1cc(C(c2ccc(C(C)C)cc2)N2CCN(CCO)CC2)sn1 (configuration not stated) | – | 73% | 73% | 67% | 14% | 0% | 23% | 20 | 15
CN1CCN(C(c2ccccc2)c2ccccn2)CC1 (configuration not stated) | – | 74% | 81% | 22% | 16% | – | – | – | –
CCc1ccc(C(c2sncc2C)N2CCN(CCO)CC2)cc1 (configuration not stated) | – | – | – | 45% | 51% | 3% | 15% | – | –
Cc1cc(C(c2ccccc2OC(C)C)N2CCN(C)CC2)sn1 (configuration not stated) | – | 86% | 83% | – | – | – | – | – | –
Cc1cc(C(O)(c2ccc(C(C)C)cc2)C2CCN(C)CC2)sn1 (configuration not stated) | – | 85% | 67% | 57% | 57% | 25% | 28% | – | –
Cc1ccccc1C(c1c(C)noc1C)N1CCNCC1 (configuration not stated) | – | 80% | 76% | 26% | 21% | 46% | 2% | – | –
Cc1cc(C(c2ccc(OC(C)C)cc2)N2CCN(C)CC2)sn1 (configuration not stated) | – | 31% | 33% | – | – | – | – | – | –
CC(C)c1ccc(C(c2ccns2)N2CCN(CCO)CC2)cc1 (configuration not stated) | – | 89% | 74% | 80% | 49% | – | – | 40 | 5
Cc1cc(C(c2ccc(F)cc2)N2CCN(C)CC2)sn1 (configuration not stated) | 11% | 15% | – | – | – | – | – | – | –
Cc1cnsc1C(c1ccc(CC(C)C)cc1)N1CCN(CCO)CC1 (configuration not stated) | – | 97% | 85% | 86% | 81% | 48% | 48% | – | 6
Cc1cc(C(c2ccc(C(C)C)cc2)N2CCN(S(C)(=O)=O)CC2)sn1 (configuration not stated) | 19% | 3% | – | – | – | – | – | – | –
Cc1noc(C)c1C(OC1CCCN(C)C1)c1ccc(C(C)C)cc1 (configuration not stated) | – | 52% | 79% | 38% | 16% | 12% | 32% | – | –
Cc1cc(C(c2ccc(C(C)C)cc2)N2CCN(C(=O)c3ccccc3)CC2)sn1 (configuration not stated) | 26% | 16% | – | – | – | – | – | – | –
Cc1cc(C(c2cccc([N+](=O)[O-])c2)N2CCN(C)CC2)sn1 (configuration not stated) | 2% | 17% | – | – | – | – | – | – | –
Cc1cc(C(c2ccc(OCc3ccccc3)cc2)N2CCN(C)CC2)sn1 (configuration not stated) | 11% | 34% | – | – | – | – | – | – | –
Cc1noc(C)c1C(c1ccccc1Cl)N1CCNCC1 (configuration not stated) | – | 97% | 87% | 14% | 62% | – | – | – | –
Cc1cccc(C(c2cc(C)ns2)N2CCN(C)CC2)c1 (configuration not stated) | 26% | 22% | – | – | – | – | – | – | –
Cc1cc(C(c2ccc(C(C)C)cc2)N2CCNCC2)sn1 (stereo in doubt; 66) | – | 73% | 68% | 59% | 23% | 4% | 38% | – | –
CN1CCN(C(c2ccccc2)c2ccc(Cl)cc2)CC1 (configuration not stated) [CHLORCYCLIZINE] | – | – | – | – | – | – | – | 10 | 15
CCOC(=O)C(C)(C)Oc1ccc(Cl)cc1 [CLOFIBRATE] | – | – | – | – | – | – | – | – | 200
CC(C)OC(=O)C(C)(C)Oc1ccc(C(=O)c2ccc(Cl)cc2)cc1 [FENOFIBRATE] | – | – | – | – | – | – | – | – | 200
O=C(O)c1cccnc1 [NIACIN] | – | – | – | – | – | – | – | – | 400
